Ten molecules from ChEMBL document CHEMBL1145016, “Synthesis and antitumor activity of conjugates of muramyldipeptide or normuramyldipeptide with hydroxyacridine/acridone derivatives” (J Med Chem, 2003) can be followed below.

Activity calls are given as the source filed them.

Data set [1] relates to MCF7. Kind of data set: Tested for cytotoxicity of compound against MCF-7 (breast) cell line; IA means inactive. The settings on record: Homo sapiens. The format is functional, cell-based.
The test system of data set [2] is NCI-H460. Put plainly: Tested for cytotoxicity of compound against NCI-H460 (lung)cell line; IA means inactive. The format is functional, cell-based. The conditions noted are these: Homo sapiens.
The subject of data set [3] is SF-268. Kind of data set: Tested for cytotoxicity of compound against SF-268 (CNS) cell line; IA means inactive. The format is functional, cell-based. The conditions noted are these: Homo sapiens.
Data set [4] has as its system Mus musculus. Kind of data set: Evaluated in vivo for percent growth delay in mice at 0.67 mg/kg for 12 days by intraperitoneal treatment on COLO 205 colon cell line. The format is functional.
Data set [5] relates to Mus musculus. Put plainly: Evaluated in vivo for percent growth delay in mice at 1.50 mg/kg for 10 days by intraperitoneal treatment on UACC-62 melanoma cell line. The format is functional. The conditions noted are these: dose 1.5 mg/kg.
Data set [6] concerns Mus musculus. Kind of data set: Evaluated in vivo for percent growth delay in mice at 1.80 mg/kg for 24 (38) days by intravenous treatment on MDA-MB-435 breast cell line. The format is functional. The conditions noted are these: dose 1.8 mg/kg.
Data set [7] concerns Mus musculus. Kind of data set: Evaluated in vivo for percent growth delay in mice at 0.90 mg/kg for 5 days by intraperitoneal treatment on HCT-15 colon cell line. The format is functional. The settings on record: dose 0.9 mg/kg.
Data set [8] relates to Mus musculus. Put plainly: Evaluated in vivo for percent of tumor weight in treated/control of mice at 0.67 mg/kg for 12 days by intraperitoneal treatment on COLO 205 colon cell line. The format is functional.
Data set [9] has as its system Mus musculus. Put plainly: Evaluated in vivo for percent of tumor weight in treated/control of mice at 0.90 mg/kg for 5 days by intraperitoneal treatment on HCT-15 colon cell line. The conditions noted are these: dose 0.9 mg/kg. The format is functional.
Data set [10] concerns Mus musculus. Kind of data set: Evaluated in vivo for percent of tumor weight in treated/control of mice at 0.90 mg/kg for 7 days by intraperitoneal treatment on RXF-393 renal cell line. The format is functional. The conditions noted are these: dose 0.9 mg/kg.
Data set [11] relates to Mus musculus. Kind of data set: Evaluated in vivo for percent of tumor weight in treated/control of mice at 1.00 mg/kg for 7 days by intraperitoneal treatment on AS283 lymphoma cell line. The format is functional.
For data set [12], the system named is Mus musculus. Kind of data set: Evaluated in vivo for percent of tumor weight in treated/control of mice at 1.34 mg/kg for 7 days by intraperitoneal treatment on NCI-H460 non-small cell lung cell line. The format is functional.
Data set [13] deals with Mus musculus. Kind of data set: Evaluated in vivo for percent of tumor weight in treated/control of mice at 1.50 mg/kg for 10 days by intraperitoneal treatment on UACC-62 melanoma cell line. The format is functional. The conditions noted are these: dose 1.5 mg/kg.
Data set [14] has as its system Mus musculus. Put plainly: Evaluated in vivo for percent growth delay in mice at 0.90 mg/kg for 7 days by intraperitoneal treatment on RXF-393 renal cell line. The format is functional. The settings on record: dose 0.9 mg/kg.
Data set [15] relates to Mus musculus. Put plainly: Evaluated in vivo for percent growth delay in mice at 1.00 mg/kg for 7 days by intraperitoneal treatment on AS283 lymphoma cell line. The format is functional.
The subject of data set [16] is Mus musculus. Kind of data set: Evaluated in vivo for percent growth delay in mice at 1.34 mg/kg for 7 days by intraperitoneal treatment on NCI-H460 non-small cell lung cell line. The format is functional.
Data set [17] has as its system Mus musculus. Kind of data set: Evaluated in vivo for toxic deaths of mice at 0.67 mg/kg for 12 days by intraperitoneal treatment on COLO 205 colon cell line. The format is toxicity, organism-based. The settings on record: ip, 288 h. Also noted: dose 0.67 mg/kg, route intraperitoneal. Summed up: (§1)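 Nude mice carrying subcutaneous human tumor xenografts, tested at NCI Bethesda; compound given on the stated schedule, intraperitoneally (IP) or intravenously (IV). Three dose levels were tested, and the table reports only the optimal one. Toxic deaths are scored per treatment group alongside tumor weight end points.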

Data set [18] relates to Mus musculus. Kind of data set: Evaluated in vivo for toxic deaths of mice at 0.90 mg/kg for 5 days by intraperitoneal treatment on HCT-15 colon cell line. The format is toxicity, organism-based. Further details: dose 0.9 mg/kg, route intraperitoneal. The conditions noted are these: ip, 0.9 mg/kg, 120 h. A digest of the protocol:
as §1

Data set [19] deals with Mus musculus. Kind of data set: Evaluated in vivo for percent of tumor weight in treated/control of mice at 1.80 mg/kg for 24 (38) days by intravenous treatment on MDA-MB-435 breast cell line. The format is functional. The conditions noted are these: dose 1.8 mg/kg.
In data set [20] the test system is Mus musculus. Put plainly: Evaluated in vivo for toxic deaths of mice at 0.90 mg/kg for 7 days by intraperitoneal treatment on RXF-393 renal cell line. The format is toxicity, organism-based. Further details: dose 0.9 mg/kg, route intraperitoneal. The conditions noted are these: ip, 0.9 mg/kg, 168 h. A digest of the protocol: as §1
The subject of data set [21] is Mus musculus. Put plainly: Evaluated in vivo for toxic deaths of mice at 1.34 mg/kg for 7 days by intraperitoneal treatment on NCI-H460 non-small cell lung cell line. The format is toxicity, organism-based. Also noted: dose 1.34 mg/kg, route intraperitoneal. The settings on record: ip, 168 h. A digest of the protocol: as §1
Data set [22] deals with Mus musculus. Put plainly: Evaluated in vivo for toxic deaths of mice at 1.50 mg/kg for 10 days by intraperitoneal treatment on UACC-62 melanoma cell line. The settings on record: ip, 1.5 mg/kg, 240 h. Also noted: dose 1.5 mg/kg, route intraperitoneal. The format is toxicity, organism-based. A digest of the protocol: as §1
Data set [23] concerns Mus musculus. Put plainly: Evaluated in vivo for toxic deaths of mice at 1.80 mg/kg for 24 (38) days by intravenous treatment on MDA-MB-435 breast […] cell line. The format is toxicity, organism-based. Further details: dose 1.8 mg/kg, route intravenous. The conditions noted are these: 1.8 mg/kg. A digest of the protocol:
as §1

A short description of data set [24]: Tested for cytotoxicity (lethal concentration) of compound, activity expressed as MID log LC50. The format is functional. A digest of the protocol:
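MID is the calculated mean of LC50 concentrations (M) across the cell line panel, where LC50 is the half-lethal concentration. It is reported as a log value.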

Data set [25] in a line: Evaluated in vivo for intraperitoneal score in hallow fiber assay. The format is functional. A digest of the protocol: (§2)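 NCI hollow fiber preliminary in vivo assay; scores recorded separately for intraperitoneal (ip) and subcutaneous (sc) fiber implantation sites, with an activity criterion applied (Y/N). Procedure detailed in prior work.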
Data set [26] is described as follows: Evaluated in vivo for intraperitoneal + subcutaneous score in hallow fiber assay. The format is functional. Summed up:
as §2

Data set [27] in a line: Evaluated in vivo for subcutaneous score in hallow fiber assay. The format is functional. A digest of the protocol:
as §2

The test system of data set [28] is Mus musculus. Kind of data set: Evaluated in vivo for toxic deaths of mice at 1.00 mg/kg for 7 days by intraperitoneal treatment on AS283 lymphoma cell line. The conditions noted are these: ip, 168 h. Further details: dose 1 mg/kg, route intraperitoneal. The format is toxicity, organism-based. Summed up: as §1
Data set [29] has as its system MCF7. Kind of data set: Tested for cytotoxicity of compound against MCF-7 (breast) cell line; Compound was active. The format is functional, cell-based. The conditions noted are these: Homo sapiens.
Data set [30] relates to NCI-H460. Put plainly: Tested for cytotoxicity of compound against NCI-H460 (lung)cell line; Compound was active. The format is functional, cell-based. The conditions noted are these: Homo sapiens.
Data set [31] has as its system SF-268. Kind of data set: Tested for cytotoxicity of compound against SF-268 (CNS) cell line; Compound was active. The format is functional, cell-based. The settings on record: Homo sapiens.

On to `CC(=O)N[C@@H]1[C@H](OCc2ccccc2)OC(CO)C(O)[C@H]1OCC(=O)N[C@H](C)C(=O)N[C@H](CCC(=O)OCCNC(=O)c1cccc2c(=O)c3ccccc3[nH]c12)C(N)=O` (stereo partly specified), for which the IA result in data set [1], in [2] and in [3] was “inactive” in each case.
With `CC(=O)N[C@@H]1[C@H](OCc2ccccc2)OC(CO)C(O)[C@H]1OC(C)C(=O)N[C@H](C)C(=O)N[C@H](CCC(=O)OCCNc1c2ccccc2nc2cccc([N+](=O)[O-])c12)C(N)=O` (stereo partly specified), the “Growth delay (T-C/C)” value in [4] is on record as 11%; in data set [5], 2%; in data set [6], 17%; in data set [7], 5%; in data set [14], 32%; in [15] it was 9%. Further, the “Growth delay (T-C/C)” value in [16] was determined as 21%. The Tumor weight amounted to 75% in [8]; 79% in data set [9]; 81% in data set [10]; 63% in data set [11]; 54% in [12]; 89% in data set [13]. The molecule also registered a Tumor weight in data set [19] of 60%. The Toxic deaths in data set [17] was determined as 0; in [18] it was 2; in data set [20], 0; in data set [21], 1; in data set [22] it was 0; in [23], 2. The Toxic deaths in data set [28] is recorded as 0. For the same molecule, in data set [24], the “MID log LC50” value is given as 6.85 M. Further, the results for the Score in [25], in data set [26] and in data set [27] were 12, 20 and 8, respectively.
As for `CC(=O)N[C@@H]1[C@H](OCc2ccccc2)OC(CO)C(O)[C@H]1OC(C)C(=O)N[C@@H](C(=O)N[C@H](CCC(=O)OCCNC(=O)c1cccc2c(=O)c3ccccc3[nH]c12)C(N)=O)C(C)C` (stereo partly specified), the IA entry in data set [1], in data set [2] and in [3] was “inactive” throughout.
In the case of `CC(=O)N[C@@H]1[C@H](OCc2ccccc2)OC(CO)C(O)[C@H]1OCC(=O)N[C@H](C)C(=O)N[C@H](CCC(=O)OCCNC(=O)c1cccc2cc3ccccc3nc12)C(N)=O` (stereo partly specified), the IA entry in data set [1], in [2] and in data set [3] was “inactive” in each case.
Consider `CC(=O)N[C@@H]1[C@H](OCc2ccccc2)OC(CO)C(O)[C@H]1OC(C)C(=O)N[C@@H](C(=O)N[C@H](CCC(=O)OCCCNC(=O)c1cccc2cc3ccccc3nc12)C(N)=O)C(C)C` (stereo partly specified), for which the IA result in data set [1], in data set [2] and in data set [3] was “inactive” in each case.
Turning to `CC(=O)N[C@@H]1[C@H](OCc2ccccc2)OC(CO)C(O)[C@H]1OCC(=O)N[C@H](C)C(=O)N[C@H](CCC(=O)OCCCNC(=O)c1cccc2c(=O)c3ccccc3[nH]c12)C(N)=O` (stereo partly specified), the Cytotoxicity entry in data set [29], in data set [30] and in data set [31] was “Active” in each case. Moreover, the “MID log LC50” value in data set [24] amounted to 4.04 M.
For `CC(=O)N[C@@H]1[C@H](OCc2ccccc2)OC(CO)C(O)[C@H]1OC(C)C(=O)N[C@H](C)C(=O)N[C@H](CCC(=O)OCCNC(=O)c1cccc2cc3ccccc3nc12)C(N)=O` (stereo partly specified), the IA result in data set [1], in [2] and in [3] was “inactive” in each case.
For `CC(=O)N[C@@H]1[C@H](OCc2ccccc2)OC(CO)C(O)[C@H]1OC(C)C(=O)N[C@H](C)C(=O)N[C@H](CCC(=O)OCCCNC(=O)c1cccc2cc3ccccc3nc12)C(N)=O` (stereo partly specified), the IA entry in [1], in [2] and in data set [3] was “inactive” each time.
As for `CC(=O)N[C@@H]1[C@H](OCc2ccccc2)OC(CO)C(O)[C@H]1OC(C)C(=O)N[C@H](C)C(=O)N[C@H](CCC(=O)OCCCCNC(=O)c1cccc2cc3ccccc3nc12)C(N)=O` (stereo partly specified), the IA result in data set [1], in data set [2] and in data set [3] was “inactive” each time.
In the case of `O=[N+]([O-])c1cccc2nc3ccccc3c(NCCO)c12`, in [24], the “MID log LC50” value was determined as 5.9 M.
